Hck Nef HTS – blocks Nef-activated human Hck kinase; P08631; inhibition, % at 20 µM; hit rate 0.68% among 220,000; Recombinant Hck-YEEI plus Nef, Z-Lyte FRET kinase assay;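 active = Hck-Nef kinase inhibition above about 50%, limit read from the data; inactive = inhibition below that limit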
Target sequence (P08631 whole entry, looked up): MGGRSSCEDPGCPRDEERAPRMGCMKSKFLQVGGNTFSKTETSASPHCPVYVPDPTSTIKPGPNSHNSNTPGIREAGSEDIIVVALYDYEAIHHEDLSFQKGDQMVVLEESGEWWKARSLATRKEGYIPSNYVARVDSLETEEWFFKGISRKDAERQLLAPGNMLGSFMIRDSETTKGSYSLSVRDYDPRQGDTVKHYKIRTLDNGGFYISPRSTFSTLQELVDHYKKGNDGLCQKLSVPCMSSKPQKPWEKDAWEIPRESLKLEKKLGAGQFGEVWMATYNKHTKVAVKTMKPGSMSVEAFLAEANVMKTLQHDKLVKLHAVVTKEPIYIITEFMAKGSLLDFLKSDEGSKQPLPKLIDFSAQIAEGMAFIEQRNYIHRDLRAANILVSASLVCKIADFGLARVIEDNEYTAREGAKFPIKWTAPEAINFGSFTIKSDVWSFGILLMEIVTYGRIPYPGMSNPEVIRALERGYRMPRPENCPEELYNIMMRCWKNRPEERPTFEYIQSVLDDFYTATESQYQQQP
Diaphorase act – counter-screen for diaphorase-based assays: diaphorase activators and chemical reducers. activation factor at 20 µM. AID 1229. hit rate 0.005% among 190,000. Diaphorase/resazurin coupled assay, resorufin fluorescence, 16 min; stronger effect = higher value; 1 = vehicle wells, 0 = NADH-free wells;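 active = diaphorase activity raised at least twofold by the compound at 20 µM; inactive = activation factor below 2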
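Material: Clostridium kluyveri diaphorase, purified enzyme; Quantity: enzyme 0.07 U/mL final; Medium: HEPES pH 7.4 buffer with MgCl2 and Tween 20; Dosing: single compound dose of 20 µM, 1% DMSO final; Schedule: 16 min reaction at room temperature; Measured by: red resorufin fluorescence at 544/590 nm excitation/emission.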
14-3-3 Bad inh – disrupts binding of bovine 14-3-3 zeta to phospho-Bad peptide; TR-FRET 14-3-3zeta/Dy647-pBad peptide displacement, 1 h; inhibition, % at 21.7 µM; hit rate 0.71% among 220,000;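 active = inhibition above about 70%, limit read from the data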
NCF1 inh – blocks human p47phox regulatory protein of NADPH oxidases; p47phox/p22phox peptide binding, fluorescence polarization, 2 h; inhibition, % at 24.7 µM; P14598; hit rate 0.53% among 220,000
eIF4E 4G PPI – eIF4E/eIF4G interaction inhibition in translation initiation; TR-FRET eIF4E-eIF4GI(517-606) binding, 2 h; hit rate 0.37% among 220,000; inhibition, % at 21.7 µM
Hck Nef conf – Hck-Nef kinase inhibition, confirmation | hit rate 28% among 1,300 | Recombinant Hck-YEEI:Nef, Z-Lyte FRET kinase assay | AID 463188 | calls only at 10 µM | shares compounds with Hck Nef HTS;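 active = average inhibition of at least 50%, with Z-scores no higher than 3 in both the phospho-tyrosine peptide and fluorescence counterscreens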
Of the large screens only hits and unclear results are named; the others gave an inactive call (follow-up assays come after a bar, where shown). Shown are actives, neighbours in structure and some others; about 2% of the full set was active somewhere.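 Rule for the calls, unless noted: active = inhibition above about 30% (limit read from the data); inactive = the rest.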

O=c1ccc(Cl)n[nH]1	none (no result: Diaphorase act)
COc1cc2ncnc(NCc3ccco3)c2cc1OC	Hck Nef HTS 53 | Hck Nef conf inactive
Cc1c(/C=C/C(=O)c2ccc(C(C)C)cc2)cnn1C	none
COc1ccc(-n2nc(C(=O)Nc3ccc(OC)c(OC)c3)c3c4ccccc4n(C)c3c2=O)cc1	Hck Nef HTS 89 | Hck Nef conf active
COc1ccc(NC(=O)/C(C#N)=C\c2ccc(OCc3ccc(C(=O)O)cc3)c(OC)c2)cc1	Hck Nef HTS 70 | Hck Nef conf inactive
Cc1cc(/C=C2\SC(=Nc3ccc(F)cc3)NC2=O)c(C)n1-c1ccc(S(N)(=O)=O)cc1	Hck Nef HTS 65 | Hck Nef conf active
COc1ccc(CNC(=O)CSc2nc3cccnc3s2)cc1	none (no result: Diaphorase act)
COc1ccc(CN2CCN(C(=O)c3ccco3)CC2)cc1OC	none
Cc1ccc(CNc2ncccc2-c2nc3cc(Cl)ccc3o2)cc1	Hck Nef HTS 66 | Hck Nef conf active
COCCn1c(-c2cccs2)nc2nc3ccccc3nc21	none (no result: Diaphorase act)
O=C(Cc1ccccc1)NCCc1ccc(Cl)cc1Cl	none
NC(=O)C1CCN(C(=O)COc2ccc3ccccc3c2)CC1	none
O=C(c1cccs1)N1CCN(CCCc2ccccc2)CC1	14-3-3 Bad inh 72.3
CCCC(=O)Nc1ccc(C(=O)NNC(=S)NC(=O)c2ccc(Br)o2)cc1	none
COc1ccc(-n2nc(C(=O)Nc3ccc4c(c3)OCO4)c3c4ccccc4n(C)c3c2=O)cc1	none (no result: 14-3-3 Bad inh, NCF1 inh, eIF4E 4G PPI)
O=C(O)C1CSC(c2coc3ccccc3c2=O)N1 (configuration not stated)	Hck Nef HTS 91 | Hck Nef conf active
Cc1ccc(CN2CCN(Cc3cnc(N4CCOCC4)s3)CC2CCO)o1 (configuration not stated)	Hck Nef HTS 61 | Hck Nef conf inactive
Cc1ccc(S(=O)(=O)NCC(=O)NCC(=O)OC(C(=O)NC(N)=O)C(C)C)cc1C (configuration not stated)	none (no result: Diaphorase act)
Cc1sc2ncnc(SCC(=O)Nc3nc(-c4ccc(F)c(F)c4)cs3)c2c1C	Hck Nef HTS 117 | Hck Nef conf inactive
CN(C(=O)c1cc2c(s1)-c1ccccc1S(=O)(=O)C2)c1ccccc1	none (no result: Diaphorase act)
CC(C)(C)c1ccc(NC(=O)Nc2ccc3ccccc3n2)cc1	none (no result: Diaphorase act)
COc1cc(OC)c2c(c1O)OC(c1ccccc1)CC2=O (configuration not stated)	none
CCN1CCC(=NNC(=O)c2ccco2)CC1	none
O=C(Nc1cccc(-c2nc3cccnc3s2)c1)C1c2ccccc2Oc2ccccc21	Hck Nef HTS 102, 14-3-3 Bad inh 91, eIF4E 4G PPI 34 | Hck Nef conf active
O=C(Nc1cccc(-c2nc3cccnc3s2)c1)c1ccc(Cl)nc1	Hck Nef HTS 87 (no result: Diaphorase act) | Hck Nef conf inactive
CCN(CC)S(=O)(=O)c1ccc(C(=O)NCCN(C)C)cc1	none
O=C1NN(c2ccccc2)C(=O)/C1=C\c1ccc(-c2cc([N+](=O)[O-])ccc2O)o1	Hck Nef HTS 76 | Hck Nef conf active
Cc1ccc(S(=O)(=O)N2CCC(=O)N(C(COCc3cccc(C)c3)Cc3ccccc3)CC2)cc1 (configuration not stated)	none
CCCn1nc(NC(=O)C2CCCO2)c2cc3cccc(C)c3nc21 (configuration not stated)	Hck Nef HTS 52 (no result: Diaphorase act) | Hck Nef conf inactive
CCOC(=O)C1(CC2CC2)CCN(S(=O)(=O)/C=C/c2ccccc2)CC1	none
COc1ccc(CSc2nc3ccccc3c(=O)n2CCCN2CCOCC2)cc1F	none
O=C(/C=C/c1ccccc1)/C=C/c1ccccc1	none
COc1ccc(-c2[nH]ncc2CN2CCCCCCC2)c(OC)c1	none
Oc1cc2c(cc1C(c1ccc(Br)cc1)N1CCCC1)OCO2 (configuration not stated)	Hck Nef HTS 73, eIF4E 4G PPI 44 | Hck Nef conf inactive
Cn1cc(NC(=O)Nc2ccc(C(F)(F)F)cc2)c(C(F)(F)F)n1	none (no result: Diaphorase act)
CN1C2=CC=CC=CC2=[N+](C)C12C([N+](=O)[O-])=CC(=[N+]([O-])[O-])C=C2[N+](=O)[O-] (configuration not stated)	NCF1 inh 60.7 (no result: Diaphorase act)
N#C/C(=C\c1ccc(OCc2ccc(F)cc2)cc1)C(=O)Nc1cccc(C(=O)O)c1	none (no result: Diaphorase act)
COc1cc(NS(=O)(=O)c2ccc(NC(=S)NC(=O)c3sc4ccccc4c3Cl)cc2)nc(OC)n1	Hck Nef HTS 63 | Hck Nef conf active
CCOC(=O)c1c(C)[nH]c(C(=O)COC(=O)c2ccc(O)cc2)c1C	14-3-3 Bad inh 81.6 (no result: Diaphorase act)
CCOC(=O)C1CCC(CNCc2ccccc2C)CC1 (configuration not stated)	none
Cc1cccc(NC(=O)COc2ccc(/C=C\c3[nH]c(=O)[nH]c(=O)c3[N+](=O)[O-])cc2)c1	Hck Nef HTS 61.6
CCCCCCc1cc2cc(C(=O)Nc3ccc(OC)cc3)c(=O)oc2cc1O	none
CCOC(=O)c1cccc(NC(=O)COc2ccc([N+](=O)[O-])cc2)c1	none
COc1cc2nc(Cl)nc(N3CCOCC3)c2cc1OC	Hck Nef HTS 69 | Hck Nef conf inactive
CCN1CCCc2cc(CN(CCN3CCOCC3)C(=S)Nc3ccc(OC)cc3)ccc21	Hck Nef HTS 54 | Hck Nef conf inactive
Cc1cccn2c(=O)c(/C=N/O)c(Nc3ccccc3F)nc12	Hck Nef HTS 70, 14-3-3 Bad inh 87 (no result: Diaphorase act) | Hck Nef conf inactive
CC(C)C1Cc2[nH]c(=O)c(C(=O)O)cc2CO1 (configuration not stated)	Hck Nef HTS 75 | Hck Nef conf inactive
CCOc1ccccc1NC(C)C(=O)Nc1cc(C(F)(F)F)ccc1N1CCOCC1 (configuration not stated)	none
COc1ccc(/C=C(\C#N)C(=O)Nc2ccc3[nH]c(=O)[nH]c3c2)cc1	Hck Nef HTS 71 (no result: Diaphorase act) | Hck Nef conf inactive
COc1ccccc1CNc1ncnc2cc(OC)c(OC)cc12	none
Cc1ccc(CCN2CC(C(=O)NCCCN3CCCCCC3)CC2=O)cc1 (configuration not stated)	NCF1 inh 38.0
COC(=O)c1c(NC(=O)COC(=O)c2ccc(NC(=O)CC#N)cc2)sc2c1CCCCC2	Hck Nef HTS 113 | Hck Nef conf active
CCCCN(C)C1=CC2=CC(=C(C#N)C#N)CCC2CC1 (configuration not stated)	none
Cn1nc(C(=O)Nc2ccc(S(=O)(=O)Nc3ncccn3)cc2)ccc1=O	none (no result: Diaphorase act)
Cc1ccc2nc3c(cc(C(=O)NCc4cccnc4)c(=N)n3C(C)C)c(=O)n2c1	none (no result: Hck Nef HTS, 14-3-3 Bad inh, NCF1 inh, eIF4E 4G PPI)
C=CCOc1ccc2cccc(/C=N/NC(=O)c3cc4cc([N+](=O)[O-])ccc4s3)c2c1	NCF1 inh 41
Cc1ccc(C(=O)Nc2cccc(C(F)(F)F)c2)cc1Nc1ncnc2nc[nH]c12	Hck Nef HTS 55 (no result: Diaphorase act) | Hck Nef conf inactive

High-throughput results from PubChem.
